Laboratory results: PMC4321732 (Structure (London, England : 1993), 2015)
Blank lines part the entries; values can stand above or below the substance they belong to. *1 amine or outer side, *2 acyl side, *3 side chain or, on linkers, in order; H or OH if unused. Where no end group is shown, it is not given here. [ ]: non-standard residue; d: D form. KCme2 = N-dimethylated aminoethylcysteine, CN(C)CCSC[C@H](N[*:1])C(=O)[*:2]; Me2 = dimethyl group on the Lys side-chain amine

Key:
53BP1 TTD [1] = biological target: T1, 53BP1 TTD (Homo sapiens, UniProt Q12888); experiment: NMR titration; format: binding; settings: 1H,15N HSQC, 298 K; for effect of glycine mutation on CSPs in 15N-labeled TTD: 0.1–0.2 mM TTD, glycine mutants of p53KC370me2 peptide
53BP1 TTD [2] = biological target: T1, 53BP1 TTD; experiment: NMR solution structure of TTD-peptide complex; settings: 298 K, 25 mM sodium phosphate pH 7.5
Outline: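 Complexes of the 53BP1 tandem Tudor domain with dimethylated p53 peptides (residues 363–377 or 376–387) recorded on a 700 MHz cryoprobe in 90% H2O/10% D2O or 100% D2O with 1.5 mM NaN3. Samples were 2 mM 13C/15N-TTD with 6 mM unlabeled peptide, or 2 mM labeled dimethyllysine-analog peptide with 5 mM TTD. Intermolecular NOEs came from filtered 13C-edited NOESY-HSQC.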

53BP1 TTD [3] = biological target: T1, 53BP1 TTD; settings: monomeric TTD; ref Roy et al., 2010; cited from earlier work
53BP1 TTD [4] = biological target: T1, 53BP1 TTD; experiment: Overall preference of 53BP1 TTD from peptide library, fluorescence and NMR; format: binding; settings: overall conclusion from library, fluorescence and NMR results
GST-tagged 53BP1 TTD = experiment: Peptide microarray; format: binding, human; settings: normalized mean intensities of four arrays
CL-TTD = CL-TTD (Homo sapiens, UniProt Q12888, C1525A/C1535A); experiment: NMR titration; format: binding; settings: 1H,15N HSQC, 298 K, 0.1–0.2 mM CL-TTD
CL-TTD, sequence (Q12888 1481-1603 C1525A/C1535A): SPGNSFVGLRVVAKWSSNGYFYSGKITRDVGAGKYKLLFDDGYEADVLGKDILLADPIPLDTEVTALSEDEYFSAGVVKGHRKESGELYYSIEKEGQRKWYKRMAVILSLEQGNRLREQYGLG

T1 sequence (Q12888 1484-1603): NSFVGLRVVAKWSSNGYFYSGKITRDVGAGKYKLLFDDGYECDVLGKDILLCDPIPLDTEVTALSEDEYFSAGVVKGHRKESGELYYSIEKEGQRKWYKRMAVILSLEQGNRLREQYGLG

Substance: p53H368GKC370me2: p53KC370me2 peptide with H368 substituted with glycine (GHMRAHSSGLCSKKGQST; not fully specified (residue 11))
- effect of glycine mutation on CSPs in 15N-labeled TTD (53BP1 TTD [1]): Alterations in CSPs

Substance: p53KC370me2K372G: p53KC370me2 peptide with K372 substituted with glycine (GHMRAHSSHLCSGKGQST; not fully specified (residue 11))
- effect of glycine mutation on CSPs in 15N-labeled TTD (53BP1 TTD [1]): caused the same CSPs as the wild type p53KC382me2 peptide

Substance: p53KC370me2K373G: p53KC370me2 peptide with K373 substituted with glycine (GHMRAHSSHLCSKGGQST; not fully specified (residue 11))
- effect of glycine mutation on CSPs in 15N-labeled TTD (53BP1 TTD [1]): caused the same CSPs as the wild type p53KC382me2 peptide

Substance: p53L369GKC370me2: p53KC370me2 peptide with L369 substituted with glycine (GHMRAHSSHGCSKKGQST; not fully specified (residue 11))
- effect of glycine mutation on CSPs in 15N-labeled TTD (53BP1 TTD [1]): Alterations in CSPs

Second part, led by results:

- effect of glycine mutation on CSPs in 15N-labeled TTD (53BP1 TTD [1]): Alterations in CSPs
Substance: p53H365GKC370me2: p53KC370me2 peptide with H365 substituted with glycine (GHMRAGSSHL[KCme2]SKKGQST)

- protein-peptide interface area in NMR ensemble (53BP1 TTD [2]): 707 ± 43 Å^2
Substance: p53K370me2: p53K370me2 (residues 363–377) peptide, chemically synthesized (RAHSSHLK(Me2)SKKGQST)
- site of dimethyllysine indicated by pattern of CSPs (53BP1 TTD [1]): fully consistent with K370me2 occupying the aromatic cage
- Kd (53BP1 TTD [3]): 20 µM

- preference of 53BP1 TTD module (53BP1 TTD [4]): strong preference
- binding in peptide library screen (GST-tagged 53BP1 TTD): recognized primarily
- protein-peptide interface area in NMR ensemble (53BP1 TTD [2]): 678 ± 60 Å^2
- chemical shift / resonance intensity changes in 15N-labelled CL-TTD (CL-TTD): substantial chemical shift changes
Substance: p53K382me2: p53K382me2 (residues 376–387) peptide, chemically synthesized (STSRHKK(Me2)LMFKT)
- Kd (53BP1 TTD [3]): 0.9 µM
